Assay [1] is described as follows: Antiplatelet aggregation activity against platelet-activating factor-induced pig platelet aggregation after 5 mins by aggregometer. To be noted: Sus scrofa. In kind it is functional, cell-based. The method in brief:
(§1)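 Pig blood from six pigs was spun at 1000 rpm for 10 min to give PRP, then at 1500g for 10 min to give PPP. PRP was adjusted to 2 × 10⁸ platelets/mL with autologous PPP. Test agent or NS was added at final 100 µM–1 nM. Agonists were at final concentrations of ADP 10 µM, AA 350 µM, PAF 0.1 µM and thrombin 0.1 U/mL. Light-transmission peak was read at 37 °C over 5 min, in sextuplicate. IC50 was taken from the concentration–inhibition curve.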

Assay [2] has as its system Platelet. The experiment in a line: Ratio of TCCA IC50 to compound IC50 for ADP-induced pig platelet aggregation. In kind it is functional, Sus scrofa. The method in brief: (§2)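 Fold ratios of IC50 values. Each IC50 came from pig PRP (2 × 10⁸ platelets/mL) light-transmission aggregometry at 37 °C for 5 min, in sextuplicate, with final ADP 10 µM, AA 350 µM, PAF 0.1 µM or thrombin 0.1 U/mL.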

A short description of assay [3]: Antiplatelet aggregation activity against thrombin-induced pig platelet aggregation after 5 mins by aggregometer. In kind it is functional, cell-based. To be noted: Sus scrofa. The method in brief:
as §1

Assay [4] can be described thus: Antiplatelet aggregation activity against arachidonic acid-induced pig platelet aggregation after 5 mins by aggregometer. In kind it is functional, cell-based. To be noted: Sus scrofa. The method in brief:
as §1

The subject of assay [5] is Platelet. The experiment in a line: Ratio of IC50 for platelet-activating factor-induced pig platelet aggregation to IC50 for ADP-induced pig platelet aggregation. It counts as functional, Sus scrofa. The method in brief:
as §2

The subject of assay [6] is Platelet. The experiment in a line: Ratio of IC50 for thrombin-induced pig platelet aggregation to IC50 for ADP-induced pig platelet aggregation. In kind it is functional, Sus scrofa. The method in brief: as §2
Assay [7] can be described thus: Antiplatelet aggregation activity against ADP-induced pig platelet aggregation after 5 mins by aggregometer. It counts as functional, cell-based. To be noted: Sus scrofa. The method in brief: as §1
The test system of assay [8] is Rattus norvegicus. The experiment in a line: Antithrombotic activity in Wistar rat arterioveinos cannula model assessed as reduction of thrombus weight at 100 nmol/kg, iv. It counts as functional. The method in brief: (§3)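 Male Wistar rats, 250–300 g. Agents were dissolved in NS and kept on ice. Heparin sodium was injected into a thread-containing polyethylene cannula, then NS or agent was injected intravenously. The cannula joined the right carotid artery to the left jugular vein, and blood flowed through it for 15 min. Wet thrombus weight on the thread was recorded as mean ± SD, n = 12.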

For assay [9], the system named is Rattus norvegicus. The experiment in a line: Antithrombotic activity in Wistar rat arterioveinos cannula model assessed as reduction of thrombus weight at 1 umol/kg, iv. It counts as functional. The method in brief:
as §3

The test system of assay [10] is Platelet. The experiment in a line: Ratio of IC50 for arachidonic acid-induced pig platelet aggregation to IC50 for ADP-induced pig platelet aggregation. It counts as functional, Sus scrofa. The method in brief: as §2
The test system of assay [11] is Rattus norvegicus. The experiment in a line: Antithrombotic activity in Wistar rat arterioveinos cannula model assessed as reduction of thrombus weight at 100 nmol/kg, po. In kind it is functional. The method in brief:
(§4)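 Male Wistar rats received agent in NS, or NS alone, orally. Blood then passed from the right carotid artery to the left jugular vein through a thread-containing polyethylene cannula for 15 min. Wet thrombus weight was reported as mean ± SD, n = 12.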

The subject of assay [12] is Rattus norvegicus. The experiment in a line: Antithrombotic activity in Wistar rat arterioveinos cannula model assessed as reduction of thrombus weight at 1 nmol/kg, iv. It counts as functional. The method in brief: as §3
Assay [13] deals with Rattus norvegicus. The experiment in a line: Antithrombotic activity in Wistar rat arterioveinos cannula model assessed as reduction of thrombus weight at 10 nmol/kg, iv. In kind it is functional. The method in brief:
as §3

Assay [14] has as its system Rattus norvegicus. The experiment in a line: Antithrombotic activity in Wistar rat arterioveinos cannula model assessed as reduction of thrombus weight at 167 umol/kg, po. It counts as functional. The method in brief:
as §4

The subject of assay [15] is Rattus norvegicus. The experiment in a line: Antithrombotic activity in Wistar rat arterioveinos cannula model assessed as reduction of thrombus weight at 167 umol/kg, iv. It counts as functional. The method in brief: as §3
The subject of assay [16] is Rattus norvegicus. The experiment in a line: Antithrombotic activity in Wistar rat arterioveinos cannula model assessed as reduction of thrombus weight at 5 umol/kg, iv. In kind it is functional. The method in brief:
as §3

Assay [17] can be described thus: Antiplatelet aggregation activity against collagen-induced platelet. It counts as functional, cell-based.

pIC50: −log10 of the molar value. Counter-ions that a name gives are not always drawn.

The term pIC50 denotes the negative decadic logarithm of the IC50, by convention in mol/L. Low values mean a large IC50, high ones a small IC50. Regarding `CC(C)C[C@H](N)C(=O)N1Cc2[nH]c3ccccc3c2C[C@H]1C(=O)O`, the pIC50 in assay [1] is 7.77; in [3] it was 7.47; in assay [4] it was 7.57; in [7] it was 8.06. The Ratio IC50 in [2] came to 81; in assay [5] it was 1.9; in [6] it was 3.9; in [10], 3.1. The Thrombus weight in [8] worked out at 25.26 mg. In assay [9], the Activity was 10.55 mg.

As to `CSCC[C@H](N)C(=O)N1Cc2[nH]c3ccccc3c2C[C@H]1C(=O)O`, the pIC50 is 7.90 in assay [1], 7.60 in assay [3], 7.63 in [4] and 8.19 in [7]. The Ratio IC50 in assay [2] stood at 108; in assay [5], 1.9; in [6], 3.9; in [10], 3.6. In addition, the Activity in assay [11] is reported as 13.49 mg; in assay [12], 22.59 mg; in [13] it was 17.67 mg. For the same compound, the Thrombus weight in assay [8] came out at 13 mg.

In the case of `CC[C@H](C)[C@H](N)C(=O)N1Cc2[nH]c3ccccc3c2C[C@H]1C(=O)O`, the pIC50 was 7.90 in [1], 7.57 in assay [3], 7.62 in [4] and 8.18 in assay [7]. The Ratio IC50 in assay [2] was found to be 107; in assay [5] it was 1.9; in [6], 4.1; in [10], 3.6. The Activity in [11] came to 13.88 mg; in assay [12] it was 25.43 mg; in [13], 18.12 mg. The Thrombus weight in [8] was found to be 13.74 mg.

Consider `CC(=O)Oc1ccccc1C(=O)O` [ASPIRIN], for which the Activity in assay [14] is 17.9 mg; in [15], 15.21 mg.

Turning to `O=C(O)[C@@H]1Cc2c([nH]c3ccccc23)CN1` [CYCLOMETHYLTRYPTOPHAN], the pIC50 was 6.12 in assay [1], 6.01 in [3], 6.06 in [4] and 6.15 in assay [7]. Besides, in [16], the Activity is recorded as 18.79 mg.

On to `COc1ccc2c(c1)[nH]c1c(C)nccc12` [HARMINE], for which the pIC50 in assay [17] was less than 3.89.

In turn, `Cc1nccc2c1[nH]c1cc(O)ccc12` [HARMOL HYDROCHLORIDE] showed a pIC50 in [17] of less than 3.89.

`c1ccc2c(c1)[nH]c1cnccc12` [NORHARMANE] showed a pIC50 in assay [17] of less than 3.89.
